The record followed here is ChEMBL document CHEMBL3826910, “Discovery of 3-(5'-Substituted)-Benzimidazole-5-(1-(3,5-dichloropyridin-4-yl)ethoxy)-1H-indazoles as Potent Fibroblast Growth Factor Receptor Inhibitors: Design, Synthesis, and Biological Evaluation” (J Med Chem, 2016).

Where only a bound is given, the exact number is not on record here.

The test system of series [1] is NCI-H1581. The experiment in a line: Antiproliferative activity against FGFR1-amplified human NCI-H1581 cells after 72 hrs by CCK8/MTT assay. The class given is functional, cell-based. The settings on record: NCI-H1581, 72 h.
For series [2], the target named is Vascular endothelial growth factor receptor 2 (Homo sapiens, UniProt P35968). The experiment in a line: Inhibition of recombinant human VEGFR2 using poly (Glu, Tyr) 4:1 as substrate after 60 mins by ELISA.
Vascular endothelial growth factor receptor 2, sequence (P35968 whole entry): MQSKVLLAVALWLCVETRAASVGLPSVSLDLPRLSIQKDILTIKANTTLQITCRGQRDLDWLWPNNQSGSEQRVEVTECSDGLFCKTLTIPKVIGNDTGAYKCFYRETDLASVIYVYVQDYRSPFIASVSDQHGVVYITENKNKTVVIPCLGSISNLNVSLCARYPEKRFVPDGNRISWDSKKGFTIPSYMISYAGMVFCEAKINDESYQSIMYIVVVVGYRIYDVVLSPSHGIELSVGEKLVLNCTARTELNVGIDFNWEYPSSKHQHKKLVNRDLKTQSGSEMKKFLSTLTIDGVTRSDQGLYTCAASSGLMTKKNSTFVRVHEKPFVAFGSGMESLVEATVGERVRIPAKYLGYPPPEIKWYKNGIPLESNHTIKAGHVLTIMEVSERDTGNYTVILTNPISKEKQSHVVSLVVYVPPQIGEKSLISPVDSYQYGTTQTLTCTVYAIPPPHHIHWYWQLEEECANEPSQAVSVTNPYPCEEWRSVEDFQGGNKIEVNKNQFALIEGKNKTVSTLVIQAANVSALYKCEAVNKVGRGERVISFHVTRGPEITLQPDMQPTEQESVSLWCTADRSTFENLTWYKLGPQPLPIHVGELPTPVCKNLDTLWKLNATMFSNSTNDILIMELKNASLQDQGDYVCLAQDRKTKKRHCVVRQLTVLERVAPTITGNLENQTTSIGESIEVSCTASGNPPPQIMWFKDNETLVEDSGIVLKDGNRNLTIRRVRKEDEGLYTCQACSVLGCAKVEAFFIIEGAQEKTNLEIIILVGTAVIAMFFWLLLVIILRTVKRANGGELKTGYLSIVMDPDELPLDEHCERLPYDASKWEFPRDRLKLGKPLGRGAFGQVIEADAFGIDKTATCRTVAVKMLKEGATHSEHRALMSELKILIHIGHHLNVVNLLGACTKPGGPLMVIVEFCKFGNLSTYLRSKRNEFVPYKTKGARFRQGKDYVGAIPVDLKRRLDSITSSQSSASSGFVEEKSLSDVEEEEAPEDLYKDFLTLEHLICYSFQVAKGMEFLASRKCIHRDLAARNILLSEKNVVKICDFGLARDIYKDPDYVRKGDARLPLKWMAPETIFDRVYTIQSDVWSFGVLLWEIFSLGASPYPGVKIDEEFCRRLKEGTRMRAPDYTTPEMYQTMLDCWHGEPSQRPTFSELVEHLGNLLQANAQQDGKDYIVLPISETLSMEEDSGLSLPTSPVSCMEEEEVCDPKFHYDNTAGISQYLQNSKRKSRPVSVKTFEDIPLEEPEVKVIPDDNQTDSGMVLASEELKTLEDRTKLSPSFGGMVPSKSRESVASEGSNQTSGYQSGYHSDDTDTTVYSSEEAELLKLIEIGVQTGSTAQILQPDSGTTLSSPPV
The target in series [3] is Fibroblast growth factor receptor 1 (Homo sapiens, UniProt P11362). The experiment in a line: Inhibition of recombinant human FGFR1 using poly (Glu, Tyr) 4:1 as substrate after 60 mins by ELISA.
Fibroblast growth factor receptor 1, sequence (P11362 whole entry): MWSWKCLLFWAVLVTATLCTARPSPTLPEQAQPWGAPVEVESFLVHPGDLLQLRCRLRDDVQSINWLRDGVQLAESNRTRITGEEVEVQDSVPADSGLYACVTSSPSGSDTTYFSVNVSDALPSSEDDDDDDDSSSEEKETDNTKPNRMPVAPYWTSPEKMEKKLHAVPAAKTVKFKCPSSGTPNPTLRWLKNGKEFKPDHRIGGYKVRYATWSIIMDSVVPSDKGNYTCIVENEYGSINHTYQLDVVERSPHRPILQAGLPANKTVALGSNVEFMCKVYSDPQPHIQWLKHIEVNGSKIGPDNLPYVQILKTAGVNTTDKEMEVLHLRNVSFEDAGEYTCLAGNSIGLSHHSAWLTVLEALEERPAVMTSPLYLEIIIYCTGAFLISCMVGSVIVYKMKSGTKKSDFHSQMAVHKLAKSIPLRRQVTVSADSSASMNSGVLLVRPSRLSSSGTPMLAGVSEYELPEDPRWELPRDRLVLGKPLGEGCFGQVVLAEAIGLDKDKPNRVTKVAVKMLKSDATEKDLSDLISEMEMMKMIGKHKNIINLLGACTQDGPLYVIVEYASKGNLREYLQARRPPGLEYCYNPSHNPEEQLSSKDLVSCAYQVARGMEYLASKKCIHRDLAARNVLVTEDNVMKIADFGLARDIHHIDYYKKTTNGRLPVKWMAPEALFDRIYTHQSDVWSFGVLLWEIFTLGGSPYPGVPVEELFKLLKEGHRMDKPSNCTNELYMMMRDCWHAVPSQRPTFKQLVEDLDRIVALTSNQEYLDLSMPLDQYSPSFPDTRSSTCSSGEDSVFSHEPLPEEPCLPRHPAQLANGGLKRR
Series [4] can be described thus: Cmax in Sprague-Dawley rat at 1 mg/kg, iv. The class given is ADME, organism-based. The settings on record: in vivo. Also on record: dose 1 mg/kg, route intravenous.
A short description of series [5]: Cmax in Sprague-Dawley rat at 5 mg/kg, po. Type of series: ADME, organism-based. Also on record: dose 5 mg/kg, route oral. The settings on record: in vivo. A digest of the protocol:
(§1)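 Male SD rats (n = 3) dosed orally by gavage at 5 mg/kg as a suspension in 0.5% CMC-Na. Quantified by LC-MS/MS. An IV arm (1 mg/kg) was run in parallel.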

A short description of series [6]: Tmax in Sprague-Dawley rat at 5 mg/kg, po. Type of series: ADME, organism-based. The settings on record: in vivo. In outline:
as §1

Series [7] in a line: Half life in Sprague-Dawley rat at 1 mg/kg, iv. The class given is ADME, organism-based. The settings on record: in vivo.
The nature of series [8]: AUC (0 to infinity) in Sprague-Dawley rat at 1 mg/kg, iv. Also on record: dose 1 mg/kg, time infinity, route intravenous. The settings on record: in vivo. Type of series: ADME, organism-based.
A short description of series [9]: AUC (0 to infinity) in Sprague-Dawley rat at 5 mg/kg, po. The settings on record: in vivo. Type of series: ADME, organism-based. The arrangement: dose 5 mg/kg, route oral, time infinity. In outline: as §1
Series [10] in a line: Clearance in Sprague-Dawley rat at 1 mg/kg, iv. Type of series: ADME, organism-based. The settings on record: in vivo.
Series [11] in a line: Volume of distribution at steady state in Sprague-Dawley rat at 1 mg/kg, iv. The class given is ADME, organism-based. The settings on record: in vivo, read-out: Vdss.
Series [12] is described as follows: Oral bioavailability in Sprague-Dawley rat at 5 mg/kg. The class given is ADME, organism-based. The settings on record: in vivo. A digest of the protocol:
as §1

For series [13], the system named is NCI-H1581. The experiment in a line: Antitumor activity against human NCI-H1581 cells xenografted in nude mouse assessed as tumor growth inhibition at 20 mg/kg administered as qd for 21 days measured on day 21 post last dose relative to vehicle-treated control. Type of series: functional. The settings on record: NCI-H1581, 504 h, read-out: TGI.
A short description of series [14]: cells. The settings on record: Homo sapiens, KG-1, 72 h.
The nature of series [15]: cells. The settings on record: Homo sapiens, SNU-16, 72 h.
Series [16] can be described thus: cells. The settings on record: Homo sapiens, RT-112, 72 h.

On to `c1cc(COc2ccc3[nH]nc(-c4nc5cc(N6CCCCC6)ccc5[nH]4)c3c2)ccn1`, for which the IC50 in series [1] worked out at 5020 nM.

`c1ccc(COc2ccc3[nH]nc(-c4nc5cc(N6CCCCC6)ccc5[nH]4)c3c2)nc1`: in series [1], the half-maximal inhibitory concentration (IC50) is 1230 nM.

In the case of `CC(Oc1ccc2[nH]nc(-c3nc4cc(C5CCN(C)CC5)ccc4[nH]3)c2c1)c1c(Cl)cncc1Cl` (stereo not drawn), the values for the IC50 in [1] and in series [2] were 1.6 nM and 7.8 nM, respectively.

In series [1], `CC(Oc1ccc2[nH]nc(-c3nc4cc(N5CCCCC5)ccc4[nH]3)c2c1)c1c(Cl)cncc1Cl` (stereo not drawn) registered an IC50 of 14.1 nM.

`CC(Oc1ccc2[nH]nc(-c3nc4ccccc4s3)c2c1)c1c(Cl)cncc1Cl` (stereo not drawn) gave an IC50 in series [1] of more than 10000 nM.

Consider `CC(Oc1ccc2[nH]nc(-c3nc4cc(N5CCC(N6CCCCC6)CC5)ccc4[nH]3)c2c1)c1c(Cl)cncc1Cl` (stereo not drawn), for which, in [1], the IC50 was found to be 10.3 nM.

For `CC(Oc1ccc2[nH]nc(-c3nc4cc(N5CCN(C)CC5)ccc4[nH]3)c2c1)c1c(Cl)cncc1Cl` (stereo not drawn), the IC50 in series [3] was 1 nM; in series [1] it was 1 nM; in [2], 8 nM.

As for `COc1ccc2[nH]c(-c3n[nH]c4ccc(OC(C)c5c(Cl)cncc5Cl)cc34)nc2c1` (stereo not drawn), the IC50 in series [1] came out at 315 nM.

In turn, `Clc1cncc(Cl)c1COc1ccc2[nH]nc(-c3nc4cc(N5CCCCC5)ccc4[nH]3)c2c1` returned an IC50 in [1] of 159 nM.

The compound `CC(Oc1ccc2[nH]nc(-c3nc4cc(N5CCOCC5)ccc4[nH]3)c2c1)c1c(Cl)cncc1Cl` (stereo not drawn) showed an IC50 in [1] of 2.2 nM.

Take `C[C@@H](Oc1ccc2[nH]nc(-c3nc4cc(CCO)ccc4[nH]3)c2c1)c1c(Cl)cncc1Cl`: in series [1], the IC50 was 1.4 nM. Further, the results for the Cmax in [4] and in [5] were 735 ng/mL and 195 ng/mL, respectively. The Tmax in series [6] worked out at 48 min. In series [7], this compound gave a half-life of 438 min. For the same compound, the AUC(0-inf) in series [8] worked out at 582 ng·h/mL; in [9], 664 ng·h/mL. In [10], this compound had a clearance of 28.3 mL/min/kg. Besides, in [11], the Vd is 17.6 L/kg. In series [12], the bioavailability was determined as 22%.

Turning to `CC(Oc1ccc2[nH]nc(-c3nc4ccccc4o3)c2c1)c1c(Cl)cncc1Cl` (stereo not drawn), half-maximal inhibition in series [1] (IC50) required 3040 nM.

The compound `C[C@H](Oc1ccc2[nH]nc(-c3nc4cc(CCO)ccc4[nH]3)c2c1)c1c(Cl)cncc1Cl` yielded an IC50 in series [1] of more than 100 nM.

For the compound `Cc1ccc2[nH]c(-c3n[nH]c4ccc(OC(C)c5c(Cl)cncc5Cl)cc34)nc2c1` (stereo not drawn), in [1], half-maximal inhibition (IC50) was put at 922 nM.

Consider `COc1cc(CCc2cc(NC(=O)c3ccc(N4C[C@@H](C)N[C@@H](C)C4)cc3)n[nH]2)cc(OC)c1` [FEXAGRATINIB], for which the IC50 in series [1] amounted to 92.1 nM; in series [14], 6.4 nM; in [15], 13.4 nM; in series [16], 88.4 nM. The inhibition in vivo at 20 mg/kg in series [13] was determined as 73.9%.

For `CC(Oc1ccc2[nH]nc(-c3nc4cc(F)ccc4[nH]3)c2c1)c1c(Cl)cncc1Cl` (stereo not drawn), the midpoint of inhibition in series [1], the IC50, lay at 582 nM.

For the compound `CC(Oc1ccc2[nH]nc(-c3nc4cc(N5CCCCC5)ccc4[nH]3)c2c1)c1c(Cl)ccnc1Cl` (stereo not drawn), the IC50 in [1] turned out to be 30.8 nM.

With `CC(Oc1ccc2[nH]nc(-c3nc4cc(N5C[C@@H](C)N[C@@H](C)C5)ccc4[nH]3)c2c1)c1c(Cl)cncc1Cl` (stereo partly drawn), the results for the IC50 in series [1] and in [2] were 1.9 nM and 9 nM, respectively.

The compound `c1cncc(COc2ccc3[nH]nc(-c4nc5cc(N6CCCCC6)ccc5[nH]4)c3c2)c1` came in with an IC50 in series [1] of 1860 nM.

The compound `CNc1ccc2[nH]c(-c3n[nH]c4ccc(OC(C)c5c(Cl)cncc5Cl)cc34)nc2c1` (stereo not drawn) registered an IC50 in [1] of 5.5 nM.

In series [1], `CC(Oc1ccc2[nH]nc(-c3cc4ccccc4[nH]3)c2c1)c1c(Cl)cncc1Cl` (stereo not drawn) registered an IC50 of 817 nM.

In the case of `Clc1cnccc1COc1ccc2[nH]nc(-c3nc4cc(N5CCCCC5)ccc4[nH]3)c2c1`, in [1], the IC50 is 3070 nM.

`CC(Oc1ccc2[nH]nc(-c3nc4cc(N5CCCN(C)CC5)ccc4[nH]3)c2c1)c1c(Cl)cncc1Cl` (stereo not drawn): in series [1], the IC50 came to 8.1 nM.

Compound `CCN1CCN(c2ccc3[nH]c(-c4n[nH]c5ccc(OC(C)c6c(Cl)cncc6Cl)cc45)nc3c2)CC1` (stereo not drawn) registered an IC50 in series [1] of 5.9 nM.

For the compound `CC(Oc1ccc2[nH]nc(-c3nc4cc(N(C)C(=O)CN(C)C)ccc4[nH]3)c2c1)c1c(Cl)cncc1Cl` (stereo not drawn), the IC50 is 0.8 nM in series [1] and 2.5 nM in series [2].

In turn, `COCCNc1ccc2[nH]c(-c3n[nH]c4ccc(OC(C)c5c(Cl)cncc5Cl)cc34)nc2c1` (stereo not drawn) showed an IC50 in series [1] of 1.2 nM.

In series [1], `Cc1cccc2[nH]c(-c3n[nH]c4ccc(OC(C)c5c(Cl)cncc5Cl)cc34)nc12` (stereo not drawn) yielded an IC50 of more than 10000 nM.

Consider `Fc1ccc2c(-c3nc4cc(N5CCC(N6CCCCC6)CC5)ccc4[nH]3)[nH]nc2c1`, for which the IC50 turned out to be 20.3 nM in [3], 749 nM in series [1] and 16.4 nM in series [2].

Regarding `CCC(Oc1ccc2[nH]nc(-c3nc4cc(N5CCCCC5)ccc4[nH]3)c2c1)c1c(Cl)cncc1Cl` (stereo not drawn), the midpoint of inhibition in series [1], the IC50, lay at 380 nM.

Turning to `CC(Oc1ccc2[nH]nc(-c3nc4ccccc4[nH]3)c2c1)c1c(Cl)cncc1Cl` (stereo not drawn), the midpoint of inhibition in series [1], the IC50, lay at 403 nM.

For `CC(Oc1ccc2[nH]nc(-c3nc4c(N5CCCCC5)cccc4[nH]3)c2c1)c1c(Cl)cncc1Cl` (stereo not drawn), the IC50 in series [3] was more than 1000 nM.

With `C[C@@H](Oc1ccc2[nH]nc(/C=C/c3cnn(CCO)c3)c2c1)c1c(Cl)cncc1Cl` [LY-2874455], the values for the IC50 in series [1] and in [2] were less than 0.5 nM and 5.8 nM, respectively.

As for `CC(Oc1ccc2[nH]nc(-c3nc4cc(NCCN(C)C)ccc4[nH]3)c2c1)c1c(Cl)cncc1Cl` (stereo not drawn), the IC50 in series [1] worked out at 1.1 nM.

For `C[C@H](Oc1ccc2[nH]nc(-c3nc4cc(N5CCN(C)CC5)ccc4[nH]3)c2c1)c1c(Cl)cncc1Cl`, the IC50 in series [3] was found to be 9.4 nM; in [1], 130 nM.

For the compound `CC(Oc1ccc2[nH]nc(-c3nc4cc(CCO)ccc4[nH]3)c2c1)c1c(Cl)cncc1Cl` (stereo not drawn), the IC50 in series [1] stood at 3.3 nM; in [2] it was 12.6 nM.
